CFTR F508del cor: correctors of CFTR F508del function in bronchial epithelial cells | CFBE cells, YFP halide quenching; stimulated with forskolin plus potentiator P3; % fluorescence drop versus neutral controls | activity (quench increase), % at 7.58 µM | hit rate 0.36% among 350,000 | AID 720511;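 active means mean added fluorescence quench of at least 8% versus neutral control, with both replicates also reaching 8%; inconclusive means only one of the mean or replicate conditions met; inactive means mean below 8% and not both replicates reaching 8%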;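 further: cells transiently co-express mutant CFTR-F508del with the halide-sensitive YFP; corrector assay measuring rescue of mutant channel to the surface after 24 h compound exposure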
Env fusion inh: HIV envelope-mediated fusion inhibition. HeLa-JRFL Env/CEM21 cell fusion, luciferase. inhibition, % at 12.3 µM. hit rate 1.1% among 360,000;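 active means mean replicate inhibition score of at least 50 and every replicate individually at or above 50; inconclusive means only one of the two criteria met; inactive means mean below 50 and not all replicates reaching 50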;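 further: 0% = plate neutral controls and 100% = maraviroc near 300 nM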
FN deposition inh: fibronectin deposition inhibition. AH1F fibroblasts, Alexa488-fibronectin deposition fluorescence, overnight. inhibition, % at 12.6 µM. hit rate 0.086% among 350,000;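 active means mean inhibition across replicates of 30% or more, regardless of how many single replicates reach that level; inconclusive means mean under 30% yet at least half of replicates reach 30%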;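 further: positive control wells lacked labelled fibronectin entirely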
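Test system: AH1F fibroblast monolayer depositing Alexa488-labelled fibronectin into matrix. Input: 10000 cells per well. Technique: fluorescence, ex 485 nm, em 525 nm. Buffer or medium: DMEM plus 2% serum, read in PBS. Timing: 1 h cell adhesion before compound, then overnight fibronectin incubation. Compound: single dose, pinned. Read-out basis: inhibition from reduced deposited-fibronectin fluorescence.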
EWS-Fli inh: blocks EWS/Fli oncoprotein-driven transcription; A673 NR0B1-luciferase reporter, viability-normalised; inhibition, % at 12.6 µM; hit rate 0.67% among 350,000; AID 651661;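 active means mean inhibition of at least 50% after viability correction, with every replicate also passing that limit; inconclusive means mean reaches 50% but only one of two replicates passes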;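 further: firefly luciferase signal divided by Alamar Blue viability fluorescence both relative to DMSO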
PGC1a acetyl inh: PGC1a acetylation modulation, inhibitor mode; U2OS PGC1a acetylation, AlphaScreen anti-acetyl-lysine; with virally co-expressed GCN5 acetyltransferase; inhibition, % at 15.6 µM; hit rate 0.17% among 350,000; AID 651687;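 active means every replicate shows inhibition of at least 40%; inconclusive means mean inhibition at least 40% but some replicate below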;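 further: 0% = neutral control wells and 100% = positive control wells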
PAX8 inh HTS: inhibitors of PAX8 transcriptional activity in RMG-I cells; inhibition, % at 12.6 µM; RMG-I TPO-luciferase reporter, SteadyGlo, 24 h; hit rate 1.2% among 360,000;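 active means mean replicate inhibition at least 60% with every replicate also reaching 60%; inconclusive means only one of the two criteria is met; inactive means mean below 60% and not all replicates reaching 60%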;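 further: luciferase light reporting Pax8 driven TPO promoter activity; plate controls were median of neutral control wells for no effect and mitoxantrone controls for full effect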
* hit, by the source's call; ? = inconclusive; . = no result given; [ ] = remark or other dose. In the library only some 2.3% were active in any assay of this set; here they are far more common.

SMILES	CFTR F508del cor	Env fusion inh	FN deposition inh	EWS-Fli inh	PGC1a acetyl inh	PAX8 inh HTS
O=C(NC1CCCCCC1)C1c2ccccc2C(=O)N1Cc1cccs1 (stereo not drawn)	0.6	.	-2.6	-4.9	.	91.3*
COc1ccc(C2C3=C(COC3=O)Oc3cc4c(cc32)OCO4)cc1OC (stereo not drawn)	9.6*	-2.2	9.3	17.2	.	-28.2
NC(=O)c1ccc(=O)n(C2OC(CO)C(O)C2O)c1 (stereo not drawn)	-5.4	-129.5	-3.0	3.0	-26.6	-10.8
COc1cc(/C=C2\COC/C(=C\c3cc(OC)c(OC)c(OC)c3)C2=O)cc(OC)c1OC	-1.5	110.2*	-8.0	73.7*	.	106.1*
CCC(C)Nc1nc(N)c([N+](=O)[O-])c(N2CCCCCC2)n1 (stereo not drawn)	-0.4	20.0	4.7	14.0	-9.7	77.5*
O=C(Nc1ccccc1F)N1CCCCN2[C@H](CO)[C@@H](c3ccc(C#Cc4ccccc4)cc3)[C@@H]2C1	3.4	.	.	.	-44.2	-21.7
COc1ccc(C(CCNCc2ccccc2)c2ccc(F)cc2)cc1 (stereo not drawn)	.	-15.2	-3.1	.	-1.6	-5.2
COc1ccc(/C=N/NC(=O)c2cccc(NC(C)=O)c2)c(OC)c1	0.3	-0.4	-13.6	3.7	10.7	17.0
C=CCn1c(COc2ccc(Cl)cc2)nnc1SCc1ccc(C#N)cc1	.	58.0*	.	.	4.3	.
O=C(c1ccc(F)cc1)N1CC(=O)N2[C@H](CO)[C@@H](c3ccc(/C=C/c4ccccc4)cc3)[C@@H]2C1	1.1	.	.	-4.9	-5.4	68.7*
C[C@@H]1CN([C@@H](C)CO)C(=O)c2cc(NS(=O)(=O)c3cccs3)ccc2O[C@@H](C)CCCCO[C@@H]1CN(C)C(=O)CCC(F)(F)F	1.6	1.2[16.7 µM]	.	-1.0	-0.2	5.0
C[C@@H]1CN(C)C(=O)c2cc(N(C)C)ccc2O[C@H]1CN(C)S(C)(=O)=O	.	.	-4.8	.	.	.
C[C@H]1CN([C@@H](C)CO)C(=O)c2c(c3ccccc3n2C)-c2ccccc2CO[C@@H]1CN(C)C(=O)C1CC1	-0.4	-0.3[16.7 µM]	-7.7	1.9	-0.2	16.6
CC(C)NC(=O)Nc1ccc2c(c1)C(=O)N(C)C[C@H](C)[C@@H](CN(C)S(C)(=O)=O)O2	.	.	-8.4	.	.	.
COc1ccc2c3c([nH]c2c1)[C@H](CO)N(Cc1ccccc1F)CC31CN(CC2CC2)C1	.	.	4.9	.	.	.
O=C1OC(CN2CCOCC2)CN1N=Cc1ccc([N+](=O)[O-])o1 (stereo not drawn)	4.0	-143.5	-7.9	9.4	0.5	-1.2
Fc1cccc(/C=N/Nc2nncc3ccccc23)c1	2.0	-158.0	-1.0	21.6	-5.5	-28.7
O=c1[nH]cnc2c1nnn2C1OC(CO)C(O)C1O (stereo not drawn)	1.3	.	.	-11.4	-16.7	.
CCOC(=O)C(=Cc1ccc(OCc2ccc([N+](=O)[O-])cc2)c(OC)c1)C(=O)OCC	.	.	.	.	57.1*	.
COc1ccc(-c2n(CC(=O)OC3CC(C)CCC3C(C)C)c3ccccc3[n+]2C)cc1 (stereo not drawn)	-2.3	-14.3	0.0	2.8	.	1.7
C[C@H]1CN(C)C(=O)c2cc(N(C)C)ccc2O[C@H]1CN(C)C	.	.	7.2	.	.	.
O=C(Nc1cccnc1)Nc1cccc(F)c1	-4.2	-5.7	-1.2	-39.5	.	-18.6
Cc1ccccc1N(Cc1cc(=O)[nH]c2ccccc12)C(=O)CCl	1.8	41.3	1.6	23.1	.	82.7*
C[C@H](NC(=O)[C@H]1[C@H](CO)[C@H]2Cn3c(cccc3=O)[C@H]2N1CC1CCCCC1)c1ccccc1	0.4	.	.	.	-3.4	22.1
CN(C)N=Nc1nc[nH]c1C(N)=O	-5.2	38.3	-4.0	-3.1	-3.9	102.5*
SMILES	CFTR F508del cor	Env fusion inh	FN deposition inh	EWS-Fli inh	PGC1a acetyl inh	PAX8 inh HTS
COc1ccccc1C#Cc1ccc([C@H]2[C@H](C#N)N(C(=O)C3CC3)[C@H]2CO)cc1	4.3	.	0.7	18.4	29.1	91.1*
CCC(=O)N(C)C[C@@H]1Oc2ncc(C#CCc3ccccc3)cc2C(=O)N([C@H](C)CO)C[C@@H]1C	4.5	9.2[16.7 µM]	.	-3.8	100.6*	.
C[C@@H]1CCCCO[C@H](CN(C)C(=O)CCC(F)(F)F)[C@H](C)CN([C@H](C)CO)C(=O)c2cc(NS(=O)(=O)c3ccc(F)cc3)ccc2O1	-0.1	-12.7[16.7 µM]	-1.0	21.1	-19.5	8.8
c1ccc2c(NCCCN3CCOCC3)c3ccccc3nc2c1	10.9*	-107.3	.	?	.	22.4
FC(F)(F)c1cnc(NNC(=S)Nc2ccccc2Cl)c(Cl)c1	.	32.6	7.4	.	.	74.4*
C[C@@H]1CN([C@@H](C)CO)C(=O)c2cc(NC(=O)Nc3ccccc3)ccc2O[C@@H](C)CCCCO[C@@H]1CN(C)C(=O)Cc1ccccc1	2.7	-26.0[16.7 µM]	1.9	1.1	-23.2	-20.3
Cc1ccc2nc(NNC(=O)c3ccc(S(=O)(=O)N4CCc5ccccc5C4)cc3)sc2c1	8.3*	-15.8	11.3	26.0	6.2	89.8*
CC1(C(=O)NCc2cccc(C(F)(F)F)c2)CCN1Cc1ccc(-c2ccccc2)o1 (stereo not drawn)	1.7	?	4.4	12.5	-11.9	74.2*
COc1ccccc1NS(=O)(=O)c1ccc2oc(SCc3ccc(C#N)cc3)nc2c1	.	58.2*	2.1	.	.	16.0
CN1c2ccc(-c3ccc(F)cc3)cc2[C@@H]2[C@@H](CCN2C(=O)c2ccncc2)[C@@H]1CO	2.5	.	10.9	-6.6	-14.9	-6.5
